Experiments:
[1] = Pharmacokinetics, first-in-human single ascending dose study; assay type: in vivo; conditions: n = 8
Summary of the method: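 Healthy men received a single fasted dose of 3–200 mg, with 8 on active drug per cohort. Plasma was sampled pre-dose and at 0.25–36 h. Drug was quantified by validated LC–MS/MS (LLOQ 1.00 ng/mL). Cmax, tmax, t1/2, AUClast and AUC∞ were calculated by noncompartmental analysis using actual elapsed sampling times.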

[2] = test system: healthy male subjects; experiment: NeuroCart smooth pursuit; assay type: in vivo, human; conditions: 12-hour post-dose period
Summary of the method: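 This used the same head-fixed screen set-up as the saccade test. Subjects tracked a dot moving continuously at 0.3–1.1 Hz in 0.1 Hz steps, twice pre-dose and at 0.5–10 h after a single dose or placebo. Change from baseline over 12 h was analysed by MMRM against pooled placebo, with baseline as covariate.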

[3] = test system: healthy male subjects; experiment: ECG, QTcF interval; assay type: in vivo, human
Summary of the method: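 Randomized, double-blind, placebo-controlled single ascending dose study in healthy men, dosed 3–200 mg after an overnight fast. 12-lead ECGs were recorded in triplicate, 1 min apart, after 5 min rest in the semi-recumbent position, at scheduled times. QTc and other intervals were derived automatically from the digital ECGs by the Marquette 12SL algorithm.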

[4] = target: SERT (Homo sapiens, UniProt P31645); experiment: In vitro binding affinity, SERT; conditions: read-out: Ki, SERT; preclinical in vitro panel
Sequence of SERT (P31645 whole entry, species assumed): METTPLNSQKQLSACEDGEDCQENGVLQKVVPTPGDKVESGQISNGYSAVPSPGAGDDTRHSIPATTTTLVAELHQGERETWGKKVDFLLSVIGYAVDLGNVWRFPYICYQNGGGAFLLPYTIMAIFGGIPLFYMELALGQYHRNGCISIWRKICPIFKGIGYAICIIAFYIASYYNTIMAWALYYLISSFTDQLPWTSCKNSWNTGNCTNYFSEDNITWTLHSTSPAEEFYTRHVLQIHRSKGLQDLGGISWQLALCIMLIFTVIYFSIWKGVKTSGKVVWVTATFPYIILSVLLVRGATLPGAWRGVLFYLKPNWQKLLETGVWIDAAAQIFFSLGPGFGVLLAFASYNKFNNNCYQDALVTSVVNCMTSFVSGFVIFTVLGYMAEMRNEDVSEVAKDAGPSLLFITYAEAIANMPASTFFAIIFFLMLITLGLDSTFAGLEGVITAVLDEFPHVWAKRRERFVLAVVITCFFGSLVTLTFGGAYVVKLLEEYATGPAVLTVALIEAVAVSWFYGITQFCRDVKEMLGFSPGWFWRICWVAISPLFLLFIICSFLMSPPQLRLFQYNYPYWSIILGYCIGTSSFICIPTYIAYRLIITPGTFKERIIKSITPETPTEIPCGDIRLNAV

[5] = test system: dogs; experiment: Preclinical dog cardiovascular study; assay type: in vivo; conditions: any dose

CN1CCC23CCCCC2C1Cc1ccc(C(N)=O)cc13 (stereo not drawn) [ALKS 7119, (9α, 13α)‐17‐methylmorphinan‐3‐carboxamide]
AUC infinite/dose ([1]; 3 mg single oral dose): 33.34
AUClast, mean (SD) ([1]; 3 mg single oral dose): 85.88 (25.56) hr*ng/ml
AUClast, range ([1]; 3 mg single oral dose): 57.37 to 129.02 ng·h/mL
AUC∞, mean (SD) ([1]; 3 mg single oral dose): 100.03 (25.04) hr*ng/ml
AUC∞, range ([1]; 3 mg single oral dose): 73.65 to 140.04 ng·h/mL
Cmax, mean (SD) ([1]; 3 mg single oral dose): 8.33 (2.78) ng/ml
Cmax, range ([1]; 3 mg single oral dose): 5.87 to 13.20 ng/mL
Cmax/dose ([1]; 3 mg single oral dose): 2.78
t1/2, mean (SD) ([1]; 3 mg single oral dose): 6.98(1.16) h
t1/2, range ([1]; 3 mg single oral dose): 5.20 to 8.77 h
tmax, median ([1]; 3 mg single oral dose): 2.02 h
tmax, range ([1]; 3 mg single oral dose): 2.00 to 4.15 h
AUC infinite/dose ([1]; 10 mg single oral dose): 29.54
AUClast, mean (SD) ([1]; 10 mg single oral dose): 272.60 (35.69) hr*ng/ml
AUClast, range ([1]; 10 mg single oral dose): 198.45 to 321.20 ng·h/mL
AUC∞, mean (SD) ([1]; 10 mg single oral dose): 295.38 (32.29) hr*ng/ml
AUC∞, range ([1]; 10 mg single oral dose): 233.76 to 338.34 ng·h/mL
Cmax, mean (SD) ([1]; 10 mg single oral dose): 25.33 (3.91) ng/ml
Cmax, range ([1]; 10 mg single oral dose): 20.40 to 32.30 ng/mL
Cmax/dose ([1]; 10 mg single oral dose): 2.53
t1/2, mean (SD) ([1]; 10 mg single oral dose): 8.51 (0.89) h
t1/2, range ([1]; 10 mg single oral dose): 7.01 to 9.45 h
tmax, median ([1]; 10 mg single oral dose): 2.00 h
tmax, range ([1]; 10 mg single oral dose): 1.00 to 2.00 h
AUC infinite/dose ([1]; 25 mg single oral dose): 29.25
AUClast, mean (SD) ([1]; 25 mg single oral dose): 703.56 (89.80) hr*ng/ml
AUClast, range ([1]; 25 mg single oral dose): 608.46 to 864.96 ng·h/mL
AUC∞, mean (SD) ([1]; 25 mg single oral dose): 731.29 (87.27) hr*ng/ml
AUC∞, range ([1]; 25 mg single oral dose): 640.06 to 883.94 ng·h/mL
Cmax, mean (SD) ([1]; 25 mg single oral dose): 74.51 (16.19) ng/ml
Cmax, range ([1]; 25 mg single oral dose): 51.00 to 93.00 ng/mL
Cmax/dose ([1]; 25 mg single oral dose): 2.98
t1/2, mean (SD) ([1]; 25 mg single oral dose): 7.81 (0.83) h
t1/2, range ([1]; 25 mg single oral dose): 6.78 to 9.41 h
tmax, median ([1]; 25 mg single oral dose): 1.00 h
tmax, range ([1]; 25 mg single oral dose): 1.00 to 2.00 h
AUC infinite/dose ([1]; 50 mg single oral dose): 30.94
AUClast, mean (SD) ([1]; 50 mg single oral dose): 1473.57 (203.53) hr*ng/ml
AUClast, range ([1]; 50 mg single oral dose): 1234.86 to 1780.97 ng·h/mL
AUC∞, mean (SD) ([1]; 50 mg single oral dose): 1547.06 (196.89) hr*ng/ml
AUC∞, range ([1]; 50 mg single oral dose): 1277.55 to 1828.84 ng·h/mL
Cmax, mean (SD) ([1]; 50 mg single oral dose): 140.00 (32.44) ng/ml
Cmax, range ([1]; 50 mg single oral dose): 103.00 to 190.00 ng/mL
Cmax/dose ([1]; 50 mg single oral dose): 2.80
t1/2, mean (SD) ([1]; 50 mg single oral dose): 7.81 (0.69) h
t1/2, range ([1]; 50 mg single oral dose): 6.99 to 8.68 h
tmax, median ([1]; 50 mg single oral dose): 1.53 h
tmax, range ([1]; 50 mg single oral dose): 1.00 to 4.00 h
AUC infinite/dose ([1]; 75 mg single oral dose): 33.98
AUClast, mean (SD) ([1]; 75 mg single oral dose): 2406.33 (373.64) hr*ng/ml
AUClast, range ([1]; 75 mg single oral dose): 1732.82 to 2969.47 ng·h/mL
AUC∞, mean (SD) ([1]; 75 mg single oral dose): 2548.51 (468.23) hr*ng/ml
AUC∞, range ([1]; 75 mg single oral dose): 1772.06 to 3367.86 ng·h/mL
Cmax, mean (SD) ([1]; 75 mg single oral dose): 225.50 (40.59) ng/ml
Cmax, range ([1]; 75 mg single oral dose): 190.00 to 302.00 ng/mL
Cmax/dose ([1]; 75 mg single oral dose): 3.01
t1/2, mean (SD) ([1]; 75 mg single oral dose): 8.42 (1.63) h
t1/2, range ([1]; 75 mg single oral dose): 6.84 to 12.01 h
tmax, median ([1]; 75 mg single oral dose): 1.50 h
tmax, range ([1]; 75 mg single oral dose): 0.50 to 4.00 h
AUC infinite/dose ([1]; 100 mg single oral dose): 31.36
AUClast, mean (SD) ([1]; 100 mg single oral dose): 3027.23 (600.53) hr*ng/ml
AUClast, range ([1]; 100 mg single oral dose): 2340.29 to 4326.23 ng·h/mL
AUC∞, mean (SD) ([1]; 100 mg single oral dose): 3136.45 (634.60) hr*ng/ml
AUC∞, range ([1]; 100 mg single oral dose): 2418.74 to 4525.46 ng·h/mL
Cmax, mean (SD) ([1]; 100 mg single oral dose): 307.63 (75.28) ng/ml
Cmax, range ([1]; 100 mg single oral dose): 224.00 to 465.00 ng/mL
Cmax/dose ([1]; 100 mg single oral dose): 3.08
t1/2, mean (SD) ([1]; 100 mg single oral dose): 7.63 (0.93) h
t1/2, range ([1]; 100 mg single oral dose): 6.36 to 8.84 h
tmax, median ([1]; 100 mg single oral dose): 1.50 h
tmax, range ([1]; 100 mg single oral dose): 1.00 to 4.08 h
AUC infinite/dose ([1]; 125 mg single oral dose): 33.50
AUClast, mean (SD) ([1]; 125 mg single oral dose): 4059.17 (809.98) hr*ng/ml
AUClast, range ([1]; 125 mg single oral dose): 3120.58 to 5579.28 ng·h/mL
AUC∞, mean (SD) ([1]; 125 mg single oral dose): 4187.59 (840.18) hr*ng/ml
AUC∞, range ([1]; 125 mg single oral dose): 3188.91 to 5732.16 ng·h/mL
Cmax, range ([1]; 125 mg single oral dose): 315.00 to 745.00 ng/mL
Cmax/dose ([1]; 125 mg single oral dose): 3.58
t1/2, mean (SD) ([1]; 125 mg single oral dose): 7.26 (0.99) h
t1/2, range ([1]; 125 mg single oral dose): 6.06 to 8.72 h
tmax, median ([1]; 125 mg single oral dose): 2.00 h
tmax, range ([1]; 125 mg single oral dose): 2.00 to 4.00 h
AUC infinite/dose ([1]; 150 mg single oral dose): 30.22
AUClast, mean (SD) ([1]; 150 mg single oral dose): 4361.53 (782.96) hr*ng/ml
AUClast, range ([1]; 150 mg single oral dose): 3622.31 to 6015.06 ng·h/mL
AUC∞, mean (SD) ([1]; 150 mg single oral dose): 4533.66 (862.77) hr*ng/ml
AUC∞, range ([1]; 150 mg single oral dose): 3790.65 to 6362.63 ng·h/mL
Cmax, mean (SD) ([1]; 150 mg single oral dose): 413.38 (65.38) ng/ml
Cmax, range ([1]; 150 mg single oral dose): 314.00 to 540.00 ng/mL
Cmax/dose ([1]; 150 mg single oral dose): 2.76
t1/2, mean (SD) ([1]; 150 mg single oral dose): 7.53 (0.88) h
t1/2, range ([1]; 150 mg single oral dose): 6.10 to 8.51 h
tmax, median ([1]; 150 mg single oral dose): 2.00 h
tmax, range ([1]; 150 mg single oral dose): 1.00 to 4.00 h
AUC infinite/dose ([1]; 175 mg single oral dose): 34.02
AUClast, mean (SD) ([1]; 175 mg single oral dose): 5754.94 (1013.23) hr*ng/ml
AUClast, range ([1]; 175 mg single oral dose): 4681.45 to 7356.86 ng·h/mL
AUC∞, mean (SD) ([1]; 175 mg single oral dose): 5954.09 (1047.00) hr*ng/ml
AUC∞, range ([1]; 175 mg single oral dose): 4820.27 to 7488.93 ng·h/mL
Cmax, mean (SD) ([1]; 175 mg single oral dose): 660.63 (167.66) ng/ml
Cmax, range ([1]; 175 mg single oral dose): 451.00 to 893.00 ng/mL
Cmax/dose ([1]; 175 mg single oral dose): 3.78
t1/2, mean (SD) ([1]; 175 mg single oral dose): 7.48 (0.87) h
t1/2, range ([1]; 175 mg single oral dose): 5.91 to 8.83 h
tmax, median ([1]; 175 mg single oral dose): 2.01 h
tmax, range ([1]; 175 mg single oral dose): 1.02 to 4.00 h
AUC infinite/dose ([1]; 200 mg single oral dose): 33.61
AUClast, mean (SD) ([1]; 200 mg single oral dose): 6490.47 (1144.87) hr*ng/ml
AUClast, range ([1]; 200 mg single oral dose): 5120.43 to 8737.25 ng·h/mL
AUC∞, mean (SD) ([1]; 200 mg single oral dose): 6721.82 (1227.19) hr*ng/ml
AUC∞, range ([1]; 200 mg single oral dose): 5273.49 to 9126.15 ng·h/mL
Cmax, mean (SD) ([1]; 200 mg single oral dose): 656.00 (104.74) ng/ml
Cmax, range ([1]; 200 mg single oral dose): 491.00 to 795.00 ng/mL
Cmax/dose ([1]; 200 mg single oral dose): 3.28
t1/2, mean (SD) ([1]; 200 mg single oral dose): 7.35 (0.58) h
t1/2, range ([1]; 200 mg single oral dose): 6.72 to 8.33 h
tmax, median ([1]; 200 mg single oral dose): 3.00 h
tmax, range ([1]; 200 mg single oral dose): 1.00 to 4.00 h
Smooth pursuit, LSM CFB ([2]; 3 mg single oral dose): −0.26%
Smooth pursuit, LSM CFB ([2]; 10 mg single oral dose): 0.06%
Smooth pursuit, LSM CFB ([2]; 25 mg single oral dose): −1.44%
Smooth pursuit, LSM CFB ([2]; 50 mg single oral dose): −0.03%
Smooth pursuit, LSM CFB ([2]; 75 mg single oral dose): −3.44%
Smooth pursuit, LSM CFB ([2]; 100 mg single oral dose): −0.49%
Smooth pursuit, LSM CFB ([2]; 125 mg single oral dose): −3.82%
Smooth pursuit, LSM CFB ([2]; 150 mg single oral dose): −1.14%
Smooth pursuit, LSM CFB ([2]; 175 mg single oral dose): −1.07%
Smooth pursuit, LSM CFB ([2]; 200 mg single oral dose): 1.24%
Subjects with QTcF increases from baseline of 30–60 ms ([3]; all ALKS 7119 groups, only at 50 mg or higher, none in placebo): 8.8%
QTcF interval increases compared to baseline ([3]; doses of ≥50 mg): 30 to 60 ms
Highest individual QTcF value ([3]; subject treated with 200 mg): 475 ms
Increase of QTcF compared to baseline at highest individual value ([3]; subject treated with 200 mg): 33 ms
Ki [4]: 35 nM
QT intervals [5]: No changes in QT intervals

Source: paper PMC9302689 (British Journal of Clinical Pharmacology, 2022)
